Key:
[1] = species: Cavia porcellus; assay: In vitro functional efficacy determined by maximal contraction of isolated guinea pig gallbladder at 1 uM concentration of compound relative to CCK-8 at 1 uM
Method in brief: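 Isolated guinea pig gallbladder exposed to test ligand for 30 min at 37 °C. Maximal contraction at a single compound concentration is expressed relative to the CCK-8 contraction, set at 100%. Selective CCK-A antagonist MK-329 was used to check reversal of agonist responses.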

[2] = tested on: Rattus norvegicus; assay: Percentage maximal response in rats at 10 umol/kg administered intraperitoneally; type: functional
Method in brief: (§1)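 Fasted rats in a conditioned-feeder model, dosed intraperitoneally; food intake measured at 30 min versus control animals. %Max is the percentage reduction in intake at 10 µmol/kg (CCK-8 at 0.5 µmol/kg). ED50 is the dose producing 50% of the maximal response seen at 10 µmol/kg.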

[3] = species: Cavia porcellus; assay: Concentration at which 50% of the maximal contraction was observed for % CCK; type: functional
Method in brief: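 Isolated guinea pig gallbladder strips incubated with test ligand 30 min at 37 °C; contraction read as efficacy relative to CCK-8 (1 µM) = 100%. Single-concentration efficacy taken at 30 µM. Full dose–response curves run for ligands giving >40% of the CCK-8 response; ED50 is the concentration giving 50% of maximal contraction. Agonism checked for reversal by CCK-A antagonist MK-329.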

[4] = tested on: Rattus norvegicus; assay: In vivo anoretic efficacy in the rat conditioned feeder assay measured as dose that produced half maximal response; type: functional; method in brief: as §1

Compound | inhibition at 1 µM [1] [%] | Max [2] [%] | ED50 [3] [µM] | ED50 [4] [nmol/kg]
COc1ccc(N(C(=O)CN2C(=O)C(Cc3n[nH]c4ccccc34)N=C(c3ccccc3)c3ccccc32)C(C)C)cc1 (configuration not stated) | 27 |  |  | 
COc1ccc(N(C(=O)CN2C(=O)C(NC(=O)Nc3cccc(C(=O)O)c3)[N+]([O-])=C(C3CCCCC3)c3ccccc32)C(C)C)cc1 (configuration not stated) |  | 69 | 0.003 | 80
COc1ccc(N(C(=O)CN2C(=O)C(NC(=O)Nc3ccccc3)[N+]([O-])=C(C)c3ccccc32)C(C)C)cc1 (configuration not stated) |  |  | 0.202 | 
COc1ccc(N(C(=O)CN2C(=O)C(NC(=O)Nc3ccccc3)[N+]([O-])=C(C3CCCCC3)c3ccccc32)C(C)C)cc1 (configuration not stated) |  | 75 | 0.342 | 25
COc1ccc(N(C(=O)CN2C(=O)C(CC(=O)Nc3ccccc3)N=C(c3ccccc3)c3ccccc32)C(C)C)cc1 (configuration not stated) |  |  | 1.1 | 
COc1ccc(N(C(=O)CN2C(=O)C(NC(=O)Nc3ccccc3)N=C(C)c3ccccc32)C(C)C)cc1 (configuration not stated) |  |  | 0.296 | 
CC(C)N(C(=O)CN1C(=O)C(Cc2c[nH]c3ccccc23)N=C(c2ccccc2)c2ccccc21)c1ccccc1 (configuration not stated) |  |  | 0.041 | 
COc1ccc(N(C(=O)CN2C(=O)C(NC(=O)c3cc4ccccc4[nH]3)[N+]([O-])=C(C3CCCCC3)c3ccccc32)C(C)C)cc1 (configuration not stated) |  |  | 0.131 | 
COc1ccc(N(C(=O)CN2C(=O)C(NC(=O)Nc3ccccc3)N=C(C3CCCCC3)c3ccccc32)C(C)C)cc1 (configuration not stated) |  |  | 0.233 | 
COc1ccc(N(C(=O)CN2C(=O)C(Cc3n[nH]c4ccccc34)[N+]([O-])=C(c3ccccc3)c3ccccc32)C(C)C)cc1 (configuration not stated) |  | 79 | 0.013 | 150
COc1ccc(N(C(=O)CN2C(=O)C(NC(=O)Nc3cccc(C(=O)O)c3)N=C(c3ccccc3)c3ccccc32)C(C)C)cc1 (configuration not stated) | 27 |  |  | 
